Screens deposited in PubChem BioAssay by several laboratories.
A selection: hits, their analogues and other compounds. The true share with any hit is near 3.7%.
NR3A LBD binder: binders of NR3A ligand-binding domain, primary screen, biophysical, differential scanning fluorimetry, uHTS; NR3A LBD differential scanning fluorimetry, Tm shift; 0% = protein alone, 100% = glycine-bound protein; Tm shift relative to glycine control, % at 25 µM; hit rate 2.5% among 340,000;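 active = melting temperature shift of at least 10% of the positive control shift, at one fixed dose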
aDG glyco up: activators of alpha-DG glycosylation, primary screen, uHTS, Pro5-aDG cells, AlphaScreen | alpha-DG glycosylation AlphaScreen (IIH6); 0% Pro5, 100% B10-LARGE cell signal | activation, % at 10 µM | hit rate 0.22% among 360,000 | AID 624168, 2012;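 active = activation of at least 8% versus controls, or a plate z-score of at least 8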;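 note: Pro5 are CHO cells carrying HIG-tagged alpha-DG that lacks glycosylation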
MPTP inh: mitochondrial permeability transition pore inhibitors, primary screen, biochemical, isolated mouse mitochondria, absorbance; Ca2+ swelling absorbance, 30 min; inhibition, % at 10 µM; hit rate 1.4% among 360,000;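 active = inhibition of 50% or more, scaled per plate between neutral and stimulator controls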
procasp7 counter: procaspase-7 activators, primary screen, counter-screen for procaspase-3 activator project, biochemical, absorbance, HTS, human | Caspase-7 (Homo sapiens), P55210 | recombinant procaspase-7, Ac-DEVD-pNA absorbance 405 nm; D23A/D198A/D206A triple mutant, cannot self-cleave; scale: DMSO 0, 5 µM enzyme 100 | activation, % at 8.5 µM | hit rate 0.093% among 330,000;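 active = percent activation above the screen-wide mean plus 3 SD, cut at about 25% in these data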
Target sequence (P55210 whole entry D23A/D198A/D206A): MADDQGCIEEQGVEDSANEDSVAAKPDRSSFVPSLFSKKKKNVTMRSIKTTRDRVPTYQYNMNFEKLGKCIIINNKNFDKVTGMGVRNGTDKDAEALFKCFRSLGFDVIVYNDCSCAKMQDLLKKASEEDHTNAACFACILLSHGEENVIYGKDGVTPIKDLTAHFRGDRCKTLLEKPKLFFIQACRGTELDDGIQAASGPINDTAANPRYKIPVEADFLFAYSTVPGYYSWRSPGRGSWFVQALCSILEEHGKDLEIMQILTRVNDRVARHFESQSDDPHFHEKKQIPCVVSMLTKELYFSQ
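Assay system – Uncleavable procaspase-7 mutant enzyme · Quantity – 2 µM procaspase-7 mutant as dispensed · Times – 1 h preincubation, 2 h reaction · Dosing – single nominal 8.5 µM compound dose, 0.8% DMSO final · Buffer or medium – Zinc-free 50 mM HEPES buffer, pH 7.4, with NaCl and Triton X-100 · Detection – Epi-absorbance of released pNA at 405 nm, two timepoints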
procasp3 activ: activators of human procaspase-3 D3A mutant, primary screen, biochemical, absorbance, PC-3 D3A mutant, single concentration; Caspase-3 (Homo sapiens), P42574; recombinant procaspase-3 D3A, Ac-DEVD-pNA absorbance 405 nm; AID 463141, 2010; activation, % at 8.5 µM; hit rate 0.11% among 330,000;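 active = activation above the mean of all tested compounds plus 3 SD, cut at about 21% in these data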
Target sequence (P42574 whole entry D9A/D28A/D175A): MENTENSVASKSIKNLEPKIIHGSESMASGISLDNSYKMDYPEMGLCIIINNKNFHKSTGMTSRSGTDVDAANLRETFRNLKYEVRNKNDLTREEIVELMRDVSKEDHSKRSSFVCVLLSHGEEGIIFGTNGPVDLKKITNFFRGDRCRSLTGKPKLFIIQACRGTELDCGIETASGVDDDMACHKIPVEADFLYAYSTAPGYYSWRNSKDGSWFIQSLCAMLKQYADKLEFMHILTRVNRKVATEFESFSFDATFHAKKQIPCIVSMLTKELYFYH
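Assay system – Procaspase-3 D3A mutant, all three cleavage aspartates alanine · Controls – DMSO-only low control, 5 µM PC-3 D3A high control · Schedule – 1 h compound preincubation, 2 h substrate hydrolysis at 25 °C · Signal – 405 nm absorbance of p-nitroaniline, reads at 0 and 120 min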
A number is an active result; i = inactive; nt = no result shown.

SMILES | NR3A LBD binder | aDG glyco up | MPTP inh | procasp7 counter | procasp3 activ
COc1ccc(NS(=O)(=O)c2cccc(NC(=O)CCC(=O)c3ccc(Cl)cc3)c2)cc1 | 26 | i | i | i | i
Cc1cc(Nc2ccc(Br)cc2)nc(-c2ccccc2O)n1 | 29 | i | i | i | i
Cc1ccc([C@@H]2[C@@H]3C(=O)N(c4ccccc4)C(=O)[C@@H]3[C@]3(Cc4ccccc4)C(=O)N(CC4CC4)CC(=O)N23)o1 | 18.0 | i | i | i | i
C[C@H](CO)N1C[C@H](C)[C@@H](CN(C)C(=O)Nc2ccc(C(F)(F)F)cc2)Oc2ccc(NC(=O)Nc3ccc4c(c3)OCO4)cc2C1=O | 11 | i | i | i | i
CCCCCCCCCCC(C(=O)O)C1(C(=O)O)CCC(=O)O1 (stereo unspecified) | nt | i | i | nt | nt
O=C(Nc1ccccc1)Nc1cccc(NC(=O)Nc2ccccc2)c1F | 24.3 | i | i | i | i
COc1ccc(-c2nc(-c3ccc(NC(=O)c4ccc(Br)o4)cc3)no2)cc1OC | 25.6 | i | i | i | i
O=C(NNC(=O)c1cc2cc(Br)ccc2oc1=O)c1ccc(O)cc1O | 17 | i | i | i | i
CCn1c(=O)c([N+](=O)[O-])c(Cl)c2ccccc21 | i | i | i | i | i
COc1ccc(-c2csc(-c3ccc(O)cc3)n2)cc1 | 23.8 | i | i | i | i
Cc1nnn(-c2nonc2N)c1C(=O)N/N=C/c1ccccc1O | 29.9 | i | i | i | i
COC(=O)/C(C#N)=C/c1c(Oc2cc(C)cc(C)c2)nc2c(C)cccn2c1=O | 13 | i | i | i | i
O=C(CSc1nnc(Nc2ccccc2)s1)Nc1cccc(S(=O)(=O)N2CCCCC2)c1 | 16.4 | i | i | i | i
CN(C)CC1(C)Cc2ccsc2C1O (stereo unspecified) | i | i | i | nt | nt
N#CCCN(C(=O)COC(=O)CCc1nc2ccccc2c(=O)[nH]1)c1ccccc1F | 13 | i | i | i | i
O=C(/C=C/c1ccc(Cl)c(C(F)(F)F)c1)N1CCN(c2ccccn2)CC1 | i | i | i | i | i
CC1Cc2ccccc2N1C(=O)CSc1nnc2c(n1)[nH]c1ccccc12 (stereo unspecified) | 22 | i | i | i | i
C#CCOCCOCCOCCNc1nc(N2CCN(C(=O)[C@H]([C@@H](C)CC)n3cc([C@@H](N)CC(C)C)nn3)CC2)nc(N2CCN(C(=O)[C@H](CCCCN)n3cc([C@@H](N)CC(C)C)nn3)CC2)n1 | 10 | nt | nt | i | i
O=C(NCCCN1CCCC1)C1CCN(C(=O)c2cc3sccc3n2Cc2ccc(F)cc2)CC1 | 11.0 | i | i | i | i
CCOC(=O)c1c(NC(=O)c2cc3n(n2)C(C(F)(F)F)CC(c2ccccc2)N3)sc(C)c1C (stereo unspecified) | 18 | i | i | i | i
COc1ccc2c(c1)c(CC(=O)Nc1cccc(S(N)(=O)=O)c1)c(C)n2C(=O)c1ccc(Cl)cc1 | 23 | i | i | i | i
CCOC(=O)C1=C(C)N=c2s/c(=C\c3ccc(C(=O)O)cc3)c(=O)n2C1c1ccc(OC)cc1OC (stereo unspecified) | 429 | i | i | i | i
C#CCOCCOCCOCCNc1nc(N2CCN(C(=O)CCCCCCCCCCNC(=O)[C@@H](CCC(=O)O)n3cc(CCCCCN)nn3)CC2)nc(N2CCN(C(=O)CCCCCCCCCCNC(=O)[C@H]([C@@H](C)CC)n3cc(CCCCCN)nn3)CC2)n1 | 26 | i | i | i | i
Cc1cc(C(=O)COC(=O)c2cccc(NS(C)(=O)=O)c2)c(C)n1CC1CCCO1 (stereo unspecified) | i | i | i | i | i
FC(F)(F)c1ccccc1Cc1c(-c2ccc(Cl)cc2)nc2ccc(Br)cn12 | nt | i | i | nt | nt
SMILES | NR3A LBD binder | aDG glyco up | MPTP inh | procasp7 counter | procasp3 activ
O=C(Nc1ccc(NS(=O)(=O)c2ccccc2)cc1)c1ccc(Cl)cc1 | i | i | i | i | i
O=[N+]([O-])c1ccc(Nc2ccc(Cl)cc2)nc1 | 11 | i | i | i | i
COc1ccc(Nc2c(CCc3ccccc3)nc3nc(C)cc(C)n23)cc1 | nt | i | i | nt | nt
CCOC(=O)CCCCCC(=O)Nc1ccc2c(c1)C(=O)N([C@H](C)CO)C[C@H](C)[C@@H](CN(C)C(=O)Nc1ccccc1)OCCCC[C@@H](C)O2 | nt | i | i | nt | nt
CCn1c(=O)c(=O)[nH]c2c(=O)oc3ccc(S(=O)(=O)Nc4ccccc4)cc3c21 | 16 | i | i | i | i
O=C(CCSc1ccccc1)NCC1CCCO1 (stereo unspecified) | 17 | i | i | i | i
N#C/C(C(=O)N1CCOCC1)=C1/SC(Cc2ccccc2Cl)C(=O)N1c1ccccc1 (stereo unspecified) | i | i | i | i | i
CC1(C(=O)NS(=O)(=O)c2cccc(Cl)c2)CCN1C(=O)C1(c2ccc(Cl)cc2)CCC1 (stereo unspecified) | nt | i | i | nt | nt
COC(=O)c1ccc(NC(=O)C2CC3CCC2C3)cc1 (stereo unspecified) | i | i | i | i | i
COc1cccc(NC(=O)CC(=O)c2ccc([N+](=O)[O-])cc2)c1 | 17.3 | i | i | i | i
Cc1ccc2cc(NC(=O)C3(C)CCN3C(C)C)ccc2n1 (stereo unspecified) | nt | i | i | nt | nt
Cn1c2ccccc2c(=O)c2ccc(C#Cc3ccc(N)cc3)cc21 | 12 | i | i | i | i
CCCCOCCCNC(=O)C[C@@H]1C[C@@]2(C(=O)OC)CCCCC=C2N(CCc2ccc(OC)c(OC)c2)C1=O | nt | i | i | nt | nt
COc1ccccc1Nc1ccc([N+](=O)[O-])cc1N | i | i | i | i | i
CN(C)S(=O)(=O)c1cccc(NC(=O)COC(=O)c2cn(-c3ccccc3)nc2-c2ccccc2)c1 | 14 | i | i | i | i
Cc1ccc(S(=O)(=O)N2CCN(c3ncccn3)CC2)cc1C | i | i | i | i | i
COc1ccc(-c2cc(C(=O)OCC(=O)N3CCOCC3)c3ccccc3n2)cc1 | i | i | i | i | i
CCCNC(=S)Nc1ccccc1 | i | i | i | i | i
CCn1c2ccccc2c2cc(/C=N/NC(=O)c3cc(O)cc(O)c3)ccc21 | 21 | i | i | i | i
COc1ccc(OCCCC(=O)Nc2cccc([N+](=O)[O-])c2)cc1 | 16.0 | i | i | i | i
Cc1ccc(NC(=O)c2ccc(NC(=O)c3ccccc3)cc2)cc1C | 17 | i | i | i | i
Nc1nnc(SCC(=O)Nc2cccc(S(=O)(=O)N3CCCCC3)c2)s1 | i | i | i | i | i
O=C(NCCc1ccc(C(F)(F)F)cc1)C1CCC(=O)N(CCc2cccc(F)c2)C1 (stereo unspecified) | 14 | i | i | i | i
CC(C)(c1ccccc1)c1ccc(OCCn2cnc3ccccc3c2=O)cc1 | 21 | i | i | i | i
COc1cccc(Oc2cn[nH]c2-c2ccc(OC)cc2O)c1 | 22.2 | i | i | i | i
CCCCCCCCN1C(=O)[C@H](CC(=O)NCc2ccc(OC)c(OC)c2)C[C@@]2(C(=O)OCC)CCCC=C12 | nt | i | i | nt | nt
COCc1cccc(-c2csc(C(C)(O)c3cccc(OC)c3)n2)c1 (stereo unspecified) | nt | i | i | nt | nt
